RORA act – RORA (human) activation; P35398; CHO-K1 Gal4-RORA LBD luciferase reporter, luminescence; percent increase over mock-subtracted basal signal; activation, % at 10 µM; 65,000 compounds, 1.5% hits; AID 560;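 active = activation above the mean of all tested compounds plus 3 SD, cut at about 49% in these data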;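 note: 0% = DMSO-treated RORA cells and 100% = added signal equal to DMSO minus mock-transfected cells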
Target sequence (P35398 whole entry, looked up, the tested form may be a part): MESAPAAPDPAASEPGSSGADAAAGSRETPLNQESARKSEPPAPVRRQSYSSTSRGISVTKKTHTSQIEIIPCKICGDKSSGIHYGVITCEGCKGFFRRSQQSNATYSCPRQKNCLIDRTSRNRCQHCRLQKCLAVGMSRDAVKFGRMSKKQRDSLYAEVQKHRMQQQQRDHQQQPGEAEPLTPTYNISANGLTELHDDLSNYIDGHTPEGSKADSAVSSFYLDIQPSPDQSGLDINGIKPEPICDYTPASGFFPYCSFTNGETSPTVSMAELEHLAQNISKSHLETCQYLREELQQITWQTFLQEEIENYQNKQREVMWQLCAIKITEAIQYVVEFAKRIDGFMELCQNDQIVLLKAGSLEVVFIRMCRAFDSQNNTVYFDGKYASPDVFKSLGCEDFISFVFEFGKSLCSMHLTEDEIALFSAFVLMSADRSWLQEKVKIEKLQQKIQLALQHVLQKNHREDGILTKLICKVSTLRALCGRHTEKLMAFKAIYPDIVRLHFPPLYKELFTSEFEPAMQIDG
MT1-MMP txn act – activates MT1-MMP transcription. HT1080 MT1-MMP promoter luciferase reporter, luminescence, overnight; hits give high values. activation factor at 10 µM. 86,000 compounds, 0.16% hits;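 active = activation factor of at least 2 for MT1-MMP transcription at 10 µM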
M1 antagonist – blocks the rat M1 muscarinic receptor response to acetylcholine | P08482 | CHO-M1 cells, Fluo-4 calcium, ACh EC80 antagonist mode; hits give low values | B-score at 10 µM | 64,000 compounds, 3.4% hits;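 active = calcium fluorescence response, raw or row-and-column corrected B-score, differing from the plate sample mean either way at a set confidence level, mostly lower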
M1 ag – activates the M1 muscarinic receptor; 64,000 compounds, 3% hits; CHO-M1 cells, Fluo-4 calcium fluorescence, agonist mode; hits give high values; B-score at 10 µM;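 active = fluorescence rise, raw or as B-score row- and column-corrected plate score, outside the 99.7% band of its plate's samples, either direction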
SF-1 act – SF-1 (human) activation | Q13285 | CHO-K1 Gal4-SF-1 LBD luciferase reporter; % increase over DMSO SF-1-specific signal | activation, % at 10 µM | 65,000 compounds, 1.9% hits | AID 522;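 active = activation above the mean activation of all tested compounds plus 3 SD, cut at about 50% in these data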
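Assay system – CHO-K1 cells with Gal4–hSF-1 LBD chimera plus Gal4-driven luciferase · Quantity – 4,000 cells per well · Times – compound added 1 h post-seeding, 20 h exposure at 37 °C, 5% CO2 · Measured by – luciferase light emission · Benchmarks – DMSO and mock-transfected background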
M1 ag confirm – confirmation of rat M1 muscarinic receptor agonists; fluorescence change (max-min) at 10 µM; 1,700 compounds, 19% hits; AID 1488; CHO-M1 cells, Fluo-4 calcium fluorescence, agonist mode; actives lie on both sides; shares compounds with M1 ag;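 active = fluorescence change differs from the solvent-only DMSO control mean at a set confidence level in both duplicate runs; inconclusive = differs from solvent-only control mean in just one of two runs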;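 note: an EC20 dose of acetylcholine follows compound addition during the same imaging run; raw fluorescence intensity difference in instrument units with no normalization to controls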
M4 agonist ctr – activates rat M4 receptor in counter-screen for M1 agonists | shares compounds with M1 ag | CHO M4/Gqi5 cells, Fluo-4 calcium fluorescence, agonist mode; actives lie on both sides | fluorescence change (max-min) at 10 µM | 1,700 compounds, 9% hits | AID 1741;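 active = fluorescence change differing from the plate's solvent-only control wells at 99.7% confidence in both duplicates, whether higher or lower; inconclusive = differs from solvent controls in only one of two duplicates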
An asterisk follows results filed as active; ? = inconclusive; · = no result shown. In the library only some 6.3% were active in any assay of this set; here they are far more common.

SMILES	RORA act	MT1-MMP txn act	M1 antagonist	M1 ag	SF-1 act	M1 ag confirm	M4 agonist ctr
N=C1C(c2nc3ccccc3s2)=C(O)CN1CCCO	23	1.3	-0.069	0.2	23	·	·
CC(=O)N1CCc2cc(S(=O)(=O)NCCCOC(C)C)ccc21	-4	·	0.44	-2.1*	-4	-9.8	?
CCOC(=O)C1=C(C)NC(=O)NC1c1ccc(OC(=O)c2ccco2)cc1 (configuration not stated)	·	1.3	·	·	·	·	·
CCOC(=O)C1CCN(C(=O)C2c3ccccc3C(=O)N(C)C2c2ccc(OC)cc2)CC1 (configuration not stated)	-5	1	-0.71	10*	-11	?	-39
Cc1cc(Nc2ccccc2)nn1C(=O)c1ccccc1	-18	1.2	-0.75	-0.046	-1	·	·
O=C(c1ccco1)N1CCN=C1SCc1cccnc1	6	1.2	0.18	-0.22	-8	·	·
O=C(Nc1ccccc1)N1CC=C(c2ccc(F)cc2)CC1	66*	1.3	-3.2*	5.4*	38	?	?
O=C(COc1cccc(NC(=O)c2ccco2)c1)c1ccc(F)cc1	10	1.1	-1.1	5.7*	31	?	?
CCCC(=O)Nc1nc(-c2ccc3c(c2)OCCO3)cs1	63*	1.4	-0.14	3.2*	61*	10	-14
c1ccc(-n2nnnc2SCCCSc2nc3ccccc3s2)cc1	-25	1.1	-0.85	27*	-2	26	?
COC(=O)c1ccc(/C(O)=C(\C#N)c2nc3ccccc3s2)cc1	19	1.5	-2.4*	2.7*	84*	28	-1.3
O=C(CN1CCCCCC1)N1c2ccccc2C=Cc2ccccc21	·	1.1	·	·	·	·	·
COC(=O)C(C)n1cnc2c(nnn2-c2ccc(OC)cc2)c1=O (configuration not stated)	-3	1.1	0.62	-0.3	-9	·	·
O=C(CN1C(=O)c2ccccc2S1(=O)=O)N1CCN(Cc2ccc3c(c2)OCO3)CC1	-14	1.1	-0.18	-1.2	-4	·	·
CNC(=O)c1cc2ccc(OC)cc2oc1=O	-7	1.2	-2.3*	3.8*	12	132*	93
COc1ccc(CCNc2oc(COc3ccccc3F)nc2C#N)cc1OC	6	1.1	-2.1*	3*	10	-28	-85*
COc1ccc(NC(=O)C2CCCN(S(=O)(=O)c3cccc4cccnc34)C2)c(OC)c1 (configuration not stated)	8	1.1	-0.22	3.1*	-11	-32*	?
Cc1cc(=O)n2nc(N3CCC(C(=O)NC4CCCc5ccccc54)CC3)sc2n1 (configuration not stated)	-6	1.1	0.099	-0.17	2	·	·
Cc1cccn2c(=O)c3cc(C(=O)NCc4ccco4)c(=N)n(CCOCCO)c3nc12	-2	1.2	-0.94	12*	7	107*	?
CC(C)N(Cc1nc(-c2ccccc2)no1)C(=O)CN(C)S(=O)(=O)c1ccccc1	-5	0.9	0.28	0.98	-11	·	·
Cc1cccc(-n2c(C)nc3c(cnn3-c3ccc(F)cc3)c2=O)c1	-26	1.3	-0.74	9.4*	-4	-4.2	?
CCOc1ccccc1C(=O)N(Cc1cccs1)C1CCS(=O)(=O)C1 (configuration not stated)	11	1.3	-0.72	0.2	1	·	·
CC(C)c1nnc(NC(=O)CCC(=O)N2CCN(C3CCCCC3)CC2)s1	-9	1.2	-0.027	3.1*	-7	?	-8.6
Cc1cccc2cc3c(NC(=O)C(C)C)nn(C)c3nc12	-10	1	-15*	12*	-9	-16	-52
CN(C)S(=O)(=O)c1cccc(-c2cn3ccccc3n2)c1	-8	1.2	-1.6	-0.095	2	·	·
SMILES	RORA act	MT1-MMP txn act	M1 antagonist	M1 ag	SF-1 act	M1 ag confirm	M4 agonist ctr
O=C1c2cc(S(=O)(=O)NCCCO)ccc2-c2ccc(S(=O)(=O)NCCCO)cc21	·	1.1	·	·	·	·	·
COCC(=O)Nc1ccc(N(C)C)cc1	11	1.2	-0.015	-2.9*	12	-33*	-71
COc1ccccc1-c1nnc(Sc2nc([N+](=O)[O-])nn2C)o1	·	0.9	·	·	·	·	·
COc1ccc(-c2cc(C(F)(F)F)n3ncc(C(=O)NCC4CCCO4)c3n2)cc1OC (configuration not stated)	-23	1.1	-0.1	41*	-13	?	21
Cc1ccc2nc(/C(C#N)=N/O)[nH]c2c1	-7	1.1	1.2	3.6*	10	?	-33
COc1cc(OC)cc(C(C(=O)NCc2ccccc2)N(Cc2ccco2)C(=O)c2ccno2)c1 (configuration not stated)	-26	0.9	-0.3	7.1*	-2	-14	?
COC(=O)Cc1c(C)c2ccc(OCC(=O)N3CCOCC3)cc2oc1=O	-4	0.9	-0.95	0.4	-4	·	·
CCOC(=O)C1CCCN(c2ncnc3c2oc2ccccc23)C1 (configuration not stated)	21	1.5	-3.3*	4.2*	11	5.8	-44
O=C(CN1CCN(Cc2ccc3c(c2)OCO3)CC1)N1CCc2[nH]c3ccccc3c2C1	-17	1.2	-1.7	-0.78	0	·	·
CCOc1ccc2nc(NC(=O)COC)sc2c1	7	0.9	-0.0038	-0.54	15	·	·
COCCCNc1oc(-c2ccccc2OC)nc1C#N	0	1.2	0.016	0.58	-7	·	·
O=C(c1cnc(N2CCN(c3ncccn3)CC2)c2ccccc12)N1CCN(c2ccccn2)CC1	-10	1.1	-1.3	12*	8	-10	-12
Cc1ccc2c(c1)-c1c(cnn1CC(=O)N1CCCN(Cc3ccccc3F)C1)CO2	-19	1.1	0.05	3.4*	-11	?	-36
C=CCOC(=O)C1=C(C)Nc2nnnn2C1c1cccs1 (configuration not stated)	·	0.9	·	·	·	·	·
O=c1c(O)c(-c2cccs2)oc2ccccc12	-28	1.1	-1.6*	140*	-4	696*	622*
O=C(Cc1cscn1)c1ccc(O)cc1O	-18	1	0.31	-0.16	-2	·	·
Cc1nn2c3ccccc3nc2c2ccccc12	31	1.4	-0.67	1.1	11	·	·
c1ccc(-c2nnc(CSc3nnc(-c4cccs4)o3)o2)cc1	14	1.2	-0.13	-0.017	6	·	·
COc1ccc(CNC(=S)Nc2cccc(C)c2C)cc1	·	1.1	·	·	·	·	·
CCCCCCN(C(=O)CCCCCN1C(=O)NC(c2ccc(-c3ccccc3)cc2)C(C(=O)OCc2ccccc2)=C1C)C(C(=O)NCCCC)c1cccc(C(=O)OC)c1 (configuration not stated)	·	1.2	·	·	·	·	·

Bioassay records from PubChem.
